Assay outcomes deposited in PubChem by Broad Institute.
Sampled rows, rich in hits. Any-hit rate of the full collection: about 3.5%.
rRNA inh HTS: inhibitors of bacterial rRNA selective over humanized ribosomes. 350,000 compounds, 1.6% hits. GFP signal change (wild-type ribosome), % (test concentration not listed). E. coli WT GFP vs humanized-ribosome RFP mutants, fluorescence, 24 h; hits give low values; DMSO median 0, no signal -100. AID 720706;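 active = significant combined selectivity score with lowered wild-type GFP, culture density cut under 30%, mutant RFP and density less affected; inactive = any of these conditions unmet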
PGC1a acetyl inh: modulators of PGC1a acetylation; U2OS PGC1a acetylation, AlphaScreen anti-acetyl-lysine; with virally co-expressed GCN5 acetyltransferase; inhibition, % at 15.6 µM; 350,000 compounds, 0.17% hits; AID 651687;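 active = every replicate shows inhibition of at least 40%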;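 note: 0% = neutral control wells and 100% = positive control wells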
HIV Env fusion: inhibitors of HIV Env-mediated cell fusion | HeLa-JRFL Env/CEM21 cell fusion, luciferase | inhibition, % at 12.3 µM | 360,000 compounds, 1.1% hits | AID 651610;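 active = mean replicate inhibition score of at least 50 and every replicate individually at or above 50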;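 note: 0% = plate neutral controls and 100% = maraviroc near 300 nM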
ERAP1 inh: ERAP1 (human) enzyme inhibition | 340,000 compounds, 0.15% hits | inhibition, % at 10.7 µM | recombinant ERAP1, Leu-AMC fluorescence, 60 min;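 active = mean replicate inhibition of at least 30%, or all replicates individually reaching that 30% level; inactive = mean below 30% and not every replicate reaching it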;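 note: 0% = neutral control wells and 100% = L-leucinethiol positive control wells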
Target sequence (Q9NZ08 whole entry, looked up): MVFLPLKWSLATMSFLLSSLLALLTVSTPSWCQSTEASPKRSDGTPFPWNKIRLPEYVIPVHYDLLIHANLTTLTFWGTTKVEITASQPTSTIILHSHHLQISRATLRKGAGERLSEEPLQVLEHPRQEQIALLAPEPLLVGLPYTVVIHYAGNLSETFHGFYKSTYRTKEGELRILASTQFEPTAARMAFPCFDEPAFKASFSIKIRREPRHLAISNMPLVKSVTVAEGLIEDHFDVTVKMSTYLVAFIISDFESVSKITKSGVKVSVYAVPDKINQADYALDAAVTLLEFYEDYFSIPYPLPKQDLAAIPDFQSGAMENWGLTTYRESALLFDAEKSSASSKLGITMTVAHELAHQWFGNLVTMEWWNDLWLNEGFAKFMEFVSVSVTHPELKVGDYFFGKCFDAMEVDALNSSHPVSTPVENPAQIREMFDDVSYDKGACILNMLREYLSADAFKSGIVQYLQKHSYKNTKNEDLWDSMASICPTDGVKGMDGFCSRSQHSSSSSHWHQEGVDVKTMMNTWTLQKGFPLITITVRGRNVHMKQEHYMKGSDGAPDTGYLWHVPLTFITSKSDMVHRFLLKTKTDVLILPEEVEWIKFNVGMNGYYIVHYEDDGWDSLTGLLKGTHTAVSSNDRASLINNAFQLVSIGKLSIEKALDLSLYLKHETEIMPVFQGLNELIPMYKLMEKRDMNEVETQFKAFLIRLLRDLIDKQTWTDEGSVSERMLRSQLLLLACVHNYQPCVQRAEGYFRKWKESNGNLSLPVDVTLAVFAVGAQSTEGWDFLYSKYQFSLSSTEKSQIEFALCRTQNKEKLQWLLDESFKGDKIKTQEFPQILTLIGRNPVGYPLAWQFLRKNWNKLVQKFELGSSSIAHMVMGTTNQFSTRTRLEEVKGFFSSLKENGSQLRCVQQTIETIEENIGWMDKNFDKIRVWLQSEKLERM
FGF22 binding: shifts melting point of recombinant human FGF22. Q9HCT0. recombinant FGF22 thermal shift, SYPRO orange fluorescence; percent of sucrose octasulfate shift, DMSO zero. activity (Tm shift, normalised), % at 9.99 µM. 340,000 compounds, 1.5% hits;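 active = mean Tm shift, scaled 0 neutral to 100 positive control, at about 1.3% or above, every replicate too, limit read from the data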
Cneo AK release: Cryptococcus neoformans lysis via adenylate kinase release. C. neoformans lysis, adenylate kinase release luminescence, 4 h; normalised: neutral wells 0, clomiphene wells 100. lysis activity, % at 15 µM. 360,000 compounds, 0.2% hits;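 active = mean lysis activity across replicates of at least 80%, whatever share of replicates individually reach that level; inactive = mean lysis activity below 80%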
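Signal: Adenylate kinase release luminescence | Assay system: Log-phase Cryptococcus neoformans yeast cells | Input: Cells at 5 × 10^6 per mL | Buffer or medium: Fresh YPD growth medium | Compound: Single dose | Schedule: Static 4 h at 37 °C with compound, 1 h detection | Controls: Clomiphene | Read-out: Luminescence rise reflecting yeast cell lysis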
Numbers without * were called inactive; i = inactive; . = no result shown; [ ] = remark or other dose.

SMILES	rRNA inh HTS	PGC1a acetyl inh	HIV Env fusion	ERAP1 inh	FGF22 binding	Cneo AK release
CC12CC(O)C3C(CCC4=CC(=O)CCC43C)C1CCC2=CCO (stereo not given)	-26	-1	.	0	43*	.
COc1ccccc1C(=O)Nc1ccc2c(c1)OC[C@H](C)N(CC1CC1)C[C@@H](C)[C@@H](OC)CN(C)C2=O	-2	-17	.	.	.	.
CCC(=O)N(C)C[C@@H]1Oc2cc(-c3cccc(OC)c3)ccc2S(=O)(=O)N([C@H](C)CO)C[C@@H]1C	-6	5	-11[16.7 µM]	1	0	5
CCOC(=O)[C@]12CCC=C1N(Cc1ccccc1)C(=O)[C@H](CC(=O)NCCc1ccccc1OC)C2	-16	.	-2	.	-1	.
O=[N+]([O-])c1cccc(N/N=C/c2cc([N+](=O)[O-])ccc2O)c1	-5	4	-40	4	0	.
CCCn1nnnc1SCC(=O)Nc1nnc(CC)s1	.	-3	.	.	.	0
Oc1nc(-c2ccc(Br)cc2)n2ccncc12	4	.	11	3	43*	-2
CN(C)c1nc(N(C)C)nc(N2CCCCC2)n1	.	7	9	.	.	2
O=C(CCl)Nc1cn(-c2ccccc2)nc1-c1ccc(F)cc1	-24*	-19	5	-2	0	.
Cc1ccccc1NC(=O)/C=C1\SC(=O)NC1=O	-8	.	2	4	44*	.
O=C(CCCSc1nnc(SCCCC(=O)c2ccc(F)cc2)s1)c1ccc(F)cc1	.	-3	60*	.	.	-1
O=C(C[C@@H]1CC[C@@H]2[C@H](COC[C@H](O)CN2Cc2ccc(Oc3ccccc3)cc2)O1)N1CCN(c2ccccc2)CC1	i	-9	18[16.7 µM]	-1	0	4
CC(C)(C)CC(C)(C)Nc1c(-c2ccc(O)cc2)nc2cnccn12	-25*	0	32	-20	.	-2
C/C(=N/NS(=O)(=O)c1ccc(Br)cc1)c1c[nH]c2ccccc12	2	3	66*	3	0	4
C[C@H](CO)N1C[C@H](C)[C@@H](CN(C)S(=O)(=O)c2ccc(F)cc2)Oc2ccc(NS(=O)(=O)c3cn(C)cn3)cc2CC1=O	0	6	64*[16.7 µM]	-3	1	.
Cc1ccc(S(=O)(=O)NC2c3cccc4cccc(c34)C2Sc2nncn2C)cc1 (stereo not given)	7	.	5	-1	0	-1
Cc1cc(OCC(=O)NNC(=O)c2ccncc2)ccc1C(C)C	-7	8	.	1	0	-2
CCC(C)(C)NC(=O)C(c1sccc1C)N(Cc1ccco1)C(=O)c1csnn1 (stereo not given)	0	.	55*	1	0	2
CCCn1nc(C(=O)OCC(=O)Nc2cccc(OC)c2)c2ccccc2c1=O	3	16	10	-7	43*	.
C=CCNC(=O)/C(C#N)=C/c1ccc(C(=O)O)cc1	8	1	4	2	0	2
Cc1noc(C)c1NC(=O)N(C)C[C@@H]1Oc2ccc(NC(=O)NC(C)C)cc2CC(=O)N([C@@H](C)CO)C[C@@H]1C	.	-3	-6[16.7 µM]	-6	0	106*
COc1cc(OC)cc(C(=O)N[C@H](C(=O)OCC(=O)Nc2ccc(C)cc2C)C(C)C)c1	-8	.	.	0	.	-2
COc1ccc(OC)c(C(=O)COC(=O)c2cc(C)oc2C)c1	.	-1	.	.	.	1
C=C1CCN([C@@H](CC(C)C)C(=O)NCc2ccccc2)S(=O)(=O)c2ccccc21	-20	-5	23	-1	0	0
Cc1cccn2c(=O)c(C=O)c(Sc3ncccn3)nc12	15	.	14	3	43*	.
SMILES	rRNA inh HTS	PGC1a acetyl inh	HIV Env fusion	ERAP1 inh	FGF22 binding	Cneo AK release
CC(=C/c1ccccc1)/C=N/n1c(-c2ccncc2)n[nH]c1=S	20	18	64*	0	0	.
Cc1ccc(-n2nnnc2-c2cnc(-c3cccnc3)nc2C(F)(F)F)cc1	.	3	45	.	.	1
CCCCCCc1ccc(OC(=O)c2ccncc2)cc1	3	-1	13	-1	0	-1
CC(=O)NC[C@H]1[C@H](c2ccc(C3=CCCC3)cc2)[C@@H](CO)N1C(=O)NC(C)C	-7	3	.	.	.	1
O=C(C[n+]1ccc(C(=O)N/N=C/c2ccc(OCc3ccccc3)cc2)cc1)c1ccccc1	7	3	.	-2	1	1
c1ccc(Cn2cc(CSc3ccccc3)nn2)cc1	-33*	9	-20	2	0	1
CCN(CC)CCNC(=O)c1ccc(NC(=O)Cc2ccccc2F)cc1	11	.	-4	-4	0	3
C[C@H]1CN([C@@H](C)CO)C(=O)Cc2cc(NS(=O)(=O)c3cn(C)cn3)ccc2O[C@@H]1CN(C)S(=O)(=O)c1ccc(F)cc1	0	1	-12[16.7 µM]	-5	0	.
O=C(C1CCC1)N1CC2(C1)[C@H](c1ccccc1)[C@H](CO)N2C(=O)CC1CC1	3	-2	.	2	.	.
CCOC(=O)C1=C(c2ccccc2)NC(SCC(=O)Nc2cccc(C)c2)=C(C#N)C1c1ccco1 (stereo not given)	.	-3	111*	.	.	.
Cc1ccc(NC(=O)CCl)cc1S(=O)(=O)N1CCCCCC1	-16*	-14	-18	-1	0	.
COCCN=c1scc(-c2ccccc2)n1/N=C/c1c[nH]c2ccccc12	-21	.	5	2	0	.
Cc1ccsc1/C=N\NC(=O)CC(=O)NCc1ccccc1	6	-4	11	-2	43*	.
N#Cc1ccc(C(=O)N2CCN(S(=O)(=O)c3ccc(Br)s3)CC2)cc1	2	.	10	1	44*	.
C[C@@H]1CN([C@H](C)CO)C(=O)c2cccc(NC(=O)c3ccncc3)c2O[C@@H]1CN(C)Cc1ccc(C(=O)O)cc1	5	4	114*	2	0	12
Cc1cccc2nc(-c3cccnc3)c(NCCC(C)C)n12	13	-5	-4	-4	42	.
Cn1nc(C(F)(F)F)cc1C(=O)Nc1ccc(Cl)cc1	0	.	-25	.	0	0
COc1ccccc1C(=O)N1CCN(C(=O)c2oc3ccc(C)cc3c2C)CC1	-6	-6	66*	1	0	-3
COc1ccc(NC(=O)Cc2ccc(C)c(C)c2)cc1S(=O)(=O)N1CCCCC1	-29*	.	11	0	0	.
COC(=O)[C@]12C[C@H](CC(=O)N3CCCCC3)C(=O)N(CCC3=CCCCC3)C1=C[C@H](C(C)(C)C)O[C@@H]2C	12	.	27	4	0	.
COc1ccc(CN(C)C[C@@H]2Oc3ccc(NC(=O)Nc4ccc(OC)cc4)cc3C(=O)N([C@@H](C)CO)C[C@@H]2C)cc1	0	.	-17[16.7 µM]	-3	0	-20
